Results as given in ChEMBL document CHEMBL4513216, “Probing the Open Global Health Chemical Diversity Library for Multistage-Active Starting Points for Next-Generation Antimalarials” (ACS Infect Dis, 2020).

Test: Toxicity liver stage against HepG2, at 10uM
Assay type: cell-based
Parameters: test concentration 10 uM, cell line HepG2-A16-CD81EGFP
Details: human, HepG2-A16-CD81EGFP cells; read-out: INHIBITION
Procedure, shortened: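 Uninfected HepG2-A16-CD81EGFP cells, 3 × 10^3 per well, 1536-well, plated on prespotted compound at 10 μM final, parasite-free screening media added to match infected plates; puromycin 10 μM positive, DMSO 0.5% negative; run in parallel with 48 h PbLuc assay at 37 °C, 5% CO2; viability by CellTiter-Glo luminescence, normalized to controls.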

| Structure (SMILES) | cytotoxicity at 10 µM [%] |
| --- | --- |
| CCc1c(C)nn(CCNC(=O)c2cc(C3CC3)n[nH]2)c1C | -12.1 |
| CS(=O)(=O)c1ccc(NC(=O)N2C[C@H](O)[C@@H](N3CCOCC3)C2)cc1 | -46 |
| CC(=O)N(Cc1noc(C2CC2)n1)C1CCN(Cc2cc(C)on2)C1 (stereo not given) | -6.08 |
| COC(=O)c1ccc2ccn(CC3CCNC3)c(=O)c2c1 (stereo not given) | -28 |
| Cc1nnsc1CNC(=O)c1ccc2c(c1)nc(N1CCOCC1)n2C | -13.8 |
| O=C(NCCn1nc2ccccn2c1=O)c1cc(-c2ccccc2)[nH]n1 | -28.5 |
| CCOC(=O)N1CCN(c2nc(NC)c3ccccc3n2)CC1 | -9.75 |
| CC(C)C(=O)N1CC[C@@H]2CN(Cc3ccncc3)S(=O)(=O)[C@@H]2CC1 | 5.38 |
| CC(C)c1ccc(NC(=O)Cn2cc(I)cn2)cc1 | 2.77 |
| CCN1CCN(Cc2nc(C)no2)CC1 | 0.978 |
| COCCCOc1ccc(C(=O)N(Cc2cnn(C)c2)C(C)C)cn1 | 2.1 |
| O=C(c1cnc(-c2cccnc2)nc1)N1CCC(c2ccncc2)CC1 | -13.7 |
| COc1cccc([C@@]2(O)CC[C@@H]3CN(C(=O)c4c[nH]nc4C)C[C@@H]32)c1 | 2.67 |
| Cc1c(C2CC(=O)Nc3c2cnn3C(C)(C)C)cnn1C (stereo not given) | -2.89 |
| O=C(Cn1c(=O)n(Cc2ccco2)c2ncccc21)NC1CC1 | -6.33 |
| O=C(CCNc1ncccn1)NCc1ccc(Br)s1 | 6.72 |
| CCC(CCO)NS(=O)(=O)c1ccc(Br)cn1 (stereo not given) | 6.62 |
| CN(CCCc1cnn(C)c1)Cc1cc2n(n1)CCNC2 | 11.1 |
| O=C1CCC(C(=O)Nc2cnn(-c3ccccc3Br)c2)N1 (stereo not given) | 3.56 |
| Cc1cn2c(=O)c(-c3ccnc(NC4CCOCC4)n3)cnc2s1 | -5.5 |
| CCn1nc(C)c(CNC(=O)NCC(C)(O)c2ccco2)c1C (stereo not given) | -10.8 |
| Cc1cccc(CS(=O)(=O)NCc2nn(C)c3c2COCC3)c1 | -3.02 |

| Structure (SMILES) | cytotoxicity at 10 µM [%] |
| --- | --- |
| N#Cc1ccc(C(=O)O)nc1C=Cc1cccc(F)c1 | 8 |
| CNC(=O)[C@H]1C[C@@H]2CN(Cc3cccnc3OC)C[C@@H]2N1C(C)C | 11.5 |
| Cc1cnn(CC2CCCN2C(=O)c2cccc(F)c2F)c1 (stereo not given) | -1.3 |
| Cn1cc(CN(C/C=C/c2ccccc2)C2CC2)cn1 | -10.1 |
| Cc1cc(C)n(C2CN(CC(=O)NCc3ccccn3)C2)n1 | -2.92 |
| CS(=O)(=O)NCc1cnc2n1CCN(Cc1ccccn1)CC2 | 8.85 |
| CCOc1cccc(CNC(=O)CN2CCC3(CCOC3)C2)c1 (stereo not given) | -42.1 |
| CC(OCC1CC1)C(=O)NCc1cccc(CN2CCN(C)CC2)c1 (stereo not given) | 0.193 |
| CC(C)(C)OC(=O)N1CCN(S(=O)(=O)CCCC#N)C2(CCCCC2)C1 | -6.1 |
| COc1ccccc1OCCC(=O)N1CCCC1Cn1cc(C)cn1 (stereo not given) | 6.02 |
| Fc1ccc(CN2CCCC3(CCN(Cc4ncc[nH]4)C3)C2)cc1F (stereo not given) | -12 |
| Cc1cc(C(=O)N2CCCC(C)C2)ccc1NCC(=O)N1CCOCC1 (stereo not given) | -0.153 |
| COc1ccc(Cl)cc1NCC(=O)N(Cc1cccnc1)C1CC1 | 11.8 |
| CN1CCc2nc(N(C)C)nc(N3CCC(O)CC3)c2C1 | -0.879 |
| Cn1c(CN2CCCCC2)cc(=O)c(O)c1CN1CCCCC1 | -2.34 |
| CC(C)c1nccn1CCCNC(=O)c1ccc(N(C)C)nc1 | 15.7 |
| O=C(c1cc(=O)[nH]c(=O)[nH]1)N1CCCC(CO)(CC2CC2)C1 (stereo not given) | -3.02 |
| CS(=O)(=O)N1CCO[C@@H]2CN(C(=O)N3CCCC3)CC[C@@H]2C1 | -101 |
| Cn1ncc2c1CCCN(C(=O)C1CCC1)C2 | -3.15 |
| CNC(=O)c1cc2c(nc1N(C)C)CCN(c1ncccn1)CC2 | -119 |
| CCCNC(=O)CN1CCCC1c1nc(Cc2ccc(F)cc2)no1 (stereo not given) | 4.8 |
| Cc1ncc(CN(C)c2nc3c(cnn3C(C)(C)C)c(=O)[nH]2)s1 | -19.2 |

| Structure (SMILES) | cytotoxicity at 10 µM [%] |
| --- | --- |
| Fc1ccc(OCC2CCCO2)c(NCc2cn3cccnc3n2)c1 (stereo not given) | -6.31 |
| CCc1nc(NCCCn2cccn2)c2c(n1)c(C)nn2C | 6.41 |
| CCc1nnsc1C(=O)NCc1nnc2n1CCCCC2 | 0.136 |
| O=C(CCc1cc2n(n1)CCCNC2)N1CCN(C2CCCC2)C(=O)C1 | 2.68 |
| O=C(c1ccncc1)N1CCn2c(nnc2-c2ccccc2)C1 | 4.45 |
| N#Cc1cccnc1OC1CCN(C(=O)c2cc(C3CC3)on2)CC1 | 0.253 |
| Cc1nnc(N2CCCC(C(=O)c3cccc(Cl)c3)C2)o1 (stereo not given) | 6.14 |
| Cc1nnc2n1CCN(C(=O)c1cnc3c(cnn3C(C)C)c1)C2 | -6.69 |
| CC(C)NC(=O)N1CCCn2cnc(CN3CCCC3=O)c2C1 | 17.4 |
| c1cnc(N2CCC(NCc3cnc(C4CCC4)s3)CC2)nc1 | 4.24 |
| COc1ccc(C(CNS(=O)(=O)c2cn(C)nc2C)N2CCCC2)cc1 (stereo not given) | 4.11 |
| CCOCCn1nc(C)cc1C(=O)N1CC[C@](C)(O)[C@H](C)C1 | -6.34 |
| CC(=O)N1N=C(c2ccccc2)OC1C(=O)NCCc1ccc(Cl)cc1 (stereo not given) | 3.68 |
| CCn1c(C)nnc1SCCNC(=O)c1sc(C(C)C)nc1C | -1.27 |
| COc1ccc(-c2nc(C3(NC(=O)OC(C)(C)C)CCC3)no2)cn1 | 12.5 |
| CNC(=O)[C@@]12CCO[C@@H]1CCN(S(=O)(=O)c1cccnc1)C2 | -3.3 |
| Cc1cc(S(=O)(=O)NC(C)(C)CN)c(F)cc1F | 4.87 |
| CC(C)c1nc(CN2CCN(CC(O)c3ccccc3)CC2)no1 (stereo not given) | -3.6 |
| Cc1ccccc1C(=O)Nc1cnn(CCN2CCOCC2)c1 | -11.7 |
| COCCCC1CCCN(C(=O)CCc2csc(N)n2)C1 (stereo not given) | -2.66 |
| CCN(CC)S(=O)(=O)NC(C)C(=O)N(C)C (stereo not given) | 9.55 |
| Cc1ccc(S(=O)(=O)Nc2ccc(N3CCOCC3)cn2)cc1 | 3.92 |

| Structure (SMILES) | cytotoxicity at 10 µM [%] |
| --- | --- |
| O=C(CN1CCc2cncnc2C1)N1CCc2sccc2C1 | 11.9 |
| Cc1nc(C2(O)CCCNCC2)sc1CCOc1ccc(F)c(F)c1 (stereo not given) | -21.4 |
| Cc1ncsc1C(=O)N1CCc2nnc(C3CCCCN3C)n2CC1 (stereo not given) | 3.3 |
| Cn1nnc2c1C(COCC1CC1)CN(C(=O)Cc1cccs1)C2 (stereo not given) | 3.88 |
| COc1ccccc1OCCCc1cc(C)nc(N)n1 | 0.915 |
| Cc1csc(CN2C[C@H](NC(=O)C3CCOCC3)[C@@H](C(C)C)C2)n1 | 6.99 |
| OCc1ccc(N2CCN(c3ncccn3)CC2)c(F)c1 | -23.8 |
| O=C(CCc1cscn1)NS(=O)(=O)c1ccc2c(c1)CCC2 | -24.5 |
| COCCCC(=O)Nc1cccnc1N1CCCCC1 | -6.34 |
| CNC(=O)[C@H]1C[C@@H]2CN(S(=O)(=O)c3ccc(F)cc3)C[C@@H]2N1C | -2.97 |
| N#Cc1ccccc1OCCN1CCC(C(=O)N2CCOCC2)CC1 | -47.2 |
| CN(C)Cc1cc(C2CCCN(S(=O)(=O)c3cccc(Cl)c3)C2)nn1C (stereo not given) | 0.288 |
| Fc1cnc(N2CCC3(CCCN(c4nncs4)C3)C2)nc1 (stereo not given) | 2.15 |
| Cc1nc(CO[C@@H]2CN(Cc3nccs3)[C@@H]3COC[C@@H]32)cs1 | -3.03 |
| CCOc1cc(CN(C)CCCC#N)ccc1OC(F)F | -10.3 |
| COCCN1CCN(Cc2ccco2)Cc2ccc(C)nc21 | 0.657 |
| CN(C)CCN(C)C[C@@H]1CN(Cc2cccc(O)c2)C[C@@H]1CO | 0.972 |
| Cc1nc(CN(C)C(=O)Nc2cccc(C)c2C)no1 | -0.739 |
| COc1cccc(CCNCc2c(C)nn(C)c2N(C)C)c1 | -1.6 |
| CC(C)CNC(=O)CN(C)S(C)(=O)=O | 13.7 |
| N#Cc1ccnc(N2CCN(C(=O)c3ccc4c(c3)CCO4)CC2)c1 | -5.75 |
| COc1ccc(NC(C)C(=O)NCCc2cccs2)cc1F (stereo not given) | -13.5 |

| Structure (SMILES) | cytotoxicity at 10 µM [%] |
| --- | --- |
| COc1ccc(-c2cc(C3CCOC3)c(C#N)c(N)n2)cn1 (stereo not given) | 10.2 |
| CN(C(=O)OC(C)(C)C)C1CCN(C(=O)c2ccc(Cl)o2)C1 (stereo not given) | -42.5 |
| Cc1cc(C)c2[nH]c(C)c(CC(=O)N(C)CCN(C)C)c2c1 | 2.49 |
| O=c1ccc(-c2cccs2)nn1CN1CCOC(c2ccccc2)C1 (stereo not given) | 7.57 |
| Cc1cc(CN2CCC(C3Nc4ccccc4S(=O)(=O)N3)CC2)oc1C (stereo not given) | 4.22 |
| Cc1cc(-c2nc(-c3ccccn3)nn2C2CCN(C)CC2)nc(C)n1 | -3.14 |
| Cc1ccc(N2CC[C@H](OCC3CC3)[C@@H]2Cc2ccncc2)nn1 | 8.13 |
| c1ncn(CC2CCCN(Cc3cn4ccsc4n3)C2)n1 (stereo not given) | -7.04 |
| CC(C)Cc1noc(CN2CCCC(CNS(N)(=O)=O)C2)n1 (stereo not given) | -4.88 |
| CC(=O)N1CCC2(CCN(Cc3ccccn3)C2=O)C1 (stereo not given) | 0.0869 |
| Cc1ccc(C(=O)N2CCC3(CC2)CC(N2CCOCC2)C3)cc1 | 1.93 |
| Cc1cnn(CCNCc2ccccc2OCc2ccccn2)c1 | 3.03 |
| CCCOc1cc(Cl)c(CN2CCNC(C(=O)NC3CC3)C2)cc1OC (stereo not given) | 0.508 |
| CC(C)c1noc(C(C)S(=O)(=O)CC(=O)N2CCCC2)n1 (stereo not given) | 4.23 |
| OCCNc1cc(N2CCN(Cc3ccccc3)C(CCO)C2)ncn1 (stereo not given) | 6.45 |
| CC(C)N1CCCC2(CCN(C(=O)COCC(F)(F)C(F)F)C2)C1=O (stereo not given) | 13.1 |
| Cc1nc(C(C)C)sc1C(=O)N(C)CCCc1cnn(C)c1 | -4.6 |
| COc1cccc2c1OCC(CNC(=O)CSc1ccccn1)C2 (stereo not given) | -135 |
| Cc1nc(C2CCN(S(=O)(=O)c3ccc(Cl)cc3)CC2)n[nH]1 | 10.6 |
| CC(=O)N1CCN(C(=O)Nc2ccc(Cl)cc2)[C@H]2CS(=O)(=O)C[C@H]21 | 6.55 |
| CC1(C)CN(Cc2csc(CS(C)(=O)=O)n2)Cc2ccccc21 | 6.38 |
| CN1CCC/C1=N\S(=O)(=O)c1ccc(NC(=O)c2ccc(Cl)cc2)cc1 | -0.383 |
